Measurements reported in ChEMBL document CHEMBL3758168, “Hybrid triazoles: Design and synthesis as potential dual inhibitor of growth and efflux inhibition in tuberculosis” (Eur J Med Chem, 2016).
Values after ≈ are worked out from the molar mass of the structure shown.

Key:
[1] = system: Mycolicibacterium smegmatis; test: Anti-tubercular activity against Mycobacterium smegmatis MC2 155 ATCC 700084 after 3 days by microdilution method; assay type: functional; conditions: MC2 155 ATCC 700084, 72 h
In short: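 M. smegmatis mc2155 grown in MB7H9 + 10% OADC at 37 °C with shaking to OD600 0.8. Inoculum set to 0.5 McFarland, diluted 1:100, and mixed 1:1 with two-fold serial dilutions in MB7H9. Plates incubated 3 days at 37 °C with growth and sterility controls. MIC taken as the lowest concentration with no visible growth.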

[2] = Cytotoxicity against human MDM assessed as cell viability after 3 days by Alamar blue dye-based fluorocytometric analysis relative to control; conditions: 72 h
[3] = system: Mycobacterium tuberculosis; test: Antibacterial activity against Mycobacterium tuberculosis H37Rv ATCC 27294T assessed as isoniazid MIC at 0.25 ug/ml after 7 days by microdilution checkerboard assay; assay type: functional; conditions: 168 h
In short: (§1)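 Two-dimensional checkerboard in H37Rv at 10^5 CFU/ml in MB7H9/OADC. Partner drug (amikacin, EtBr, isoniazid, ofloxacin or rifampin) two-fold serially diluted across columns 3-11. Test compound two-fold serially diluted down rows 2-6. Plates incubated 7 days at 37 °C, then MTT added overnight. […] Run in triplicate.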

[4] = system: Mycobacterium tuberculosis; test: Antibacterial activity against Mycobacterium tuberculosis H37Rv ATCC 27294T assessed as ethidium bromide MIC at 0.25 ug/ml after 7 days by microdilution checkerboard assay; assay type: functional; conditions: 168 h; in short: as §1
[5] = system: Mycobacterium tuberculosis; test: Antibacterial activity against Mycobacterium tuberculosis H37Rv ATCC 27294T assessed as ethidium bromide MIC at 0.5 ug/ml after 7 days by microdilution checkerboard assay; assay type: functional; conditions: 168 h; in short: as §1
[6] = system: Mycobacterium tuberculosis; test: Antibacterial activity against Mycobacterium tuberculosis H37Rv ATCC 27294T assessed as ethidium bromide MIC at 1 ug/ml after 7 days by microdilution checkerboard assay; assay type: functional; conditions: 168 h; in short: as §1
[7] = system: Mycobacterium tuberculosis; test: Antibacterial activity against Mycobacterium tuberculosis H37Rv ATCC 27294T assessed as ethidium bromide MIC at 2 ug/ml after 7 days by microdilution checkerboard assay; assay type: functional; conditions: 168 h; in short: as §1
[8] = system: Mycobacterium tuberculosis; test: Antibacterial activity against Mycobacterium tuberculosis H37Rv ATCC 27294T assessed as ethidium bromide MIC at 4 ug/ml after 7 days by microdilution checkerboard assay; assay type: functional; conditions: 168 h; in short: as §1
[9] = system: Mycobacterium tuberculosis; test: Antibacterial activity against Mycobacterium tuberculosis H37Rv ATCC 27294T assessed as ethidium bromide MIC at 8 ug/ml after 7 days by microdilution checkerboard assay; assay type: functional; conditions: 168 h; in short: as §1
[10] = system: Mycobacterium tuberculosis; test: Antibacterial activity against Mycobacterium tuberculosis H37Rv ATCC 27294T assessed as ethidium bromide MIC at 16 ug/ml after 7 days by microdilution checkerboard assay; assay type: functional; conditions: 168 h; in short: as §1
[11] = system: Mycobacterium tuberculosis; test: Antibacterial activity against Mycobacterium tuberculosis H37Rv ATCC 27294T assessed as ofloxacin MIC at 0.25 ug/ml after 7 days by microdilution checkerboard assay; assay type: functional; conditions: 168 h; in short: as §1
[12] = system: Mycobacterium tuberculosis; test: Antibacterial activity against Mycobacterium tuberculosis H37Rv ATCC 27294T assessed as ofloxacin MIC at 0.5 ug/ml after 7 days by microdilution checkerboard assay; assay type: functional; conditions: 168 h; in short: as §1
[13] = system: Mycobacterium tuberculosis; test: Antibacterial activity against Mycobacterium tuberculosis H37Rv ATCC 27294T assessed as ofloxacin MIC at 1 ug/ml after 7 days by microdilution checkerboard assay; assay type: functional; conditions: 168 h; in short: as §1
[14] = system: Mycobacterium tuberculosis; test: Antibacterial activity against Mycobacterium tuberculosis H37Rv ATCC 27294T assessed as ofloxacin MIC at 2 ug/ml after 7 days by microdilution checkerboard assay; assay type: functional; conditions: 168 h; in short: as §1
[15] = system: Mycobacterium tuberculosis; test: Antibacterial activity against Mycobacterium tuberculosis H37Rv ATCC 27294T assessed as ofloxacin MIC at 4 ug/ml after 7 days by microdilution checkerboard assay; assay type: functional; conditions: 168 h; in short: as §1
[16] = system: Mycobacterium tuberculosis; test: Antibacterial activity against Mycobacterium tuberculosis H37Rv ATCC 27294T assessed as ofloxacin MIC at 8 ug/ml after 7 days by microdilution checkerboard assay; assay type: functional; conditions: 168 h; in short: as §1
[17] = system: Mycobacterium tuberculosis; test: Antibacterial activity against Mycobacterium tuberculosis H37Rv ATCC 27294T assessed as ofloxacin MIC at 16 ug/ml after 7 days by microdilution checkerboard assay; assay type: functional; conditions: 168 h; in short: as §1
[18] = system: Mycobacterium tuberculosis; test: Antibacterial activity against Mycobacterium tuberculosis H37Rv ATCC 27294T assessed as amikacin MIC at 0.25 ug/ml after 7 days by microdilution checkerboard assay; assay type: functional; conditions: 168 h; in short: as §1
[19] = system: Mycobacterium tuberculosis; test: Antibacterial activity against Mycobacterium tuberculosis H37Rv ATCC 27294T assessed as amikacin MIC at 0.5 ug/ml after 7 days by microdilution checkerboard assay; assay type: functional; conditions: 168 h; in short: as §1
[20] = system: Mycobacterium tuberculosis; test: Antibacterial activity against Mycobacterium tuberculosis H37Rv ATCC 27294T assessed as amikacin MIC at 1 ug/ml after 7 days by microdilution checkerboard assay; assay type: functional; conditions: 168 h; in short: as §1
[21] = system: Mycobacterium tuberculosis; test: Antibacterial activity against Mycobacterium tuberculosis H37Rv ATCC 27294T assessed as amikacin MIC at 2 ug/ml after 7 days by microdilution checkerboard assay; assay type: functional; conditions: 168 h; in short: as §1
[22] = system: Mycobacterium tuberculosis; test: Antibacterial activity against Mycobacterium tuberculosis H37Rv ATCC 27294T assessed as amikacin MIC at 4 ug/ml after 7 days by microdilution checkerboard assay; assay type: functional; conditions: 168 h; in short: as §1
[23] = system: Mycobacterium tuberculosis; test: Anti-tubercular activity against Mycobacterium tuberculosis H37Rv ATCC 27294T after 7 days by mircodilution method; assay type: functional; conditions: 168 h
In short: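 H37Rv grown static in MB7H9 + 10% OADC at 37 °C to OD600 0.8, then diluted to about 10^5 cells/ml. Mixed 1:1 with two-fold serial dilutions in MB7H9/OADC and incubated 7 days at 37 °C. MTT added to final 2.5% and plates incubated overnight. MIC is the lowest concentration with no colour change. Run in triplicate.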

[24] = system: Mycobacterium tuberculosis; test: Antibacterial activity against Mycobacterium tuberculosis H37Rv ATCC 27294T assessed as isoniazid MIC at 16 ug/ml after 7 days by microdilution checkerboard assay; assay type: functional; conditions: 168 h; in short: as §1
[25] = system: Mycobacterium tuberculosis; test: Antibacterial activity against Mycobacterium tuberculosis H37Rv ATCC 27294T assessed as isoniazid MIC at 8 ug/ml after 7 days by microdilution checkerboard assay; assay type: functional; conditions: 168 h; in short: as §1
[26] = system: Mycobacterium tuberculosis; test: Antibacterial activity against Mycobacterium tuberculosis H37Rv ATCC 27294T assessed as isoniazid MIC at 4 ug/ml after 7 days by microdilution checkerboard; assay type: functional; conditions: 168 h; in short: as §1
[27] = system: Mycobacterium tuberculosis; test: Antibacterial activity against Mycobacterium tuberculosis H37Rv ATCC 27294T assessed as isoniazid MIC at 2 ug/ml after 7 days by microdilution checkerboard assay; assay type: functional; conditions: 168 h; in short: as §1
[28] = system: Mycobacterium tuberculosis; test: Antibacterial activity against Mycobacterium tuberculosis H37Rv ATCC 27294T assessed as isoniazid MIC at 1 ug/ml after 7 days by microdilution checkerboard assay; assay type: functional; conditions: 168 h; in short: as §1
[29] = system: Mycobacterium tuberculosis; test: Antibacterial activity against Mycobacterium tuberculosis H37Rv ATCC 27294T assessed as isoniazid MIC at 0.5 ug/ml after 7 days by microdilution checkerboard assay; assay type: functional; conditions: 168 h; in short: as §1
[30] = system: Mycobacterium tuberculosis; test: Antibacterial activity against Mycobacterium tuberculosis H37Rv ATCC 27294T assessed as amikacin MIC at 8 ug/ml after 7 days by microdilution checkerboard assay; assay type: functional; conditions: 168 h; in short: as §1
[31] = system: Mycobacterium tuberculosis; test: Antibacterial activity against Mycobacterium tuberculosis H37Rv ATCC 27294T assessed as amikacin MIC at 16 ug/ml after 7 days by microdilution checkerboard assay; assay type: functional; conditions: 168 h; in short: as §1
[32] = system: Mycobacterium tuberculosis; test: Antibacterial activity against Mycobacterium tuberculosis H37Rv ATCC 27294T assessed as rifampin MIC at 0.25 ug/ml after 7 days by microdilution checkerboard assay; assay type: functional; conditions: 168 h; in short: as §1
[33] = system: Mycobacterium tuberculosis; test: Antibacterial activity against Mycobacterium tuberculosis H37Rv ATCC 27294T assessed as rifampin MIC at 0.5 ug/ml after 7 days by microdilution checkerboard assay; assay type: functional; conditions: 168 h
In short: (§2)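 M. tuberculosis H37Rv grown in MB7H9 + 10% OADC at 37 °C to OD600 0.8; plates inoculated at 10^5 CFU/ml. Rifampicin two-fold serially diluted across columns, test compound two-fold diluted down rows (two-dimensional checkerboard). Sealed, 37 °C for seven days, then MTT added and incubated overnight. MIC read as no colour change. Triplicate.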

[34] = system: Mycobacterium tuberculosis; test: Antibacterial activity against Mycobacterium tuberculosis H37Rv ATCC 27294T assessed as rifampin MIC at 1 ug/ml after 7 days by microdilution checkerboard assay; assay type: functional; conditions: 168 h; in short: as §2
[35] = system: Mycobacterium tuberculosis; test: Antibacterial activity against Mycobacterium tuberculosis H37Rv ATCC 27294T assessed as rifampin MIC at 2 ug/ml after 7 days by microdilution checkerboard assay; assay type: functional; conditions: 168 h; in short: as §2
[36] = system: Mycobacterium tuberculosis; test: Antibacterial activity against Mycobacterium tuberculosis H37Rv ATCC 27294T assessed as rifampin MIC at 4 ug/ml after 7 days by microdilution checkerboard assay; assay type: functional; conditions: 168 h; in short: as §2
[37] = system: Mycobacterium tuberculosis; test: Antibacterial activity against Mycobacterium tuberculosis H37Rv ATCC 27294T assessed as rifampin MIC at 8 ug/ml after 7 days by microdilution checkerboard assay; assay type: functional; conditions: 168 h; in short: as §2
[38] = system: Mycobacterium tuberculosis; test: Antibacterial activity against Mycobacterium tuberculosis H37Rv ATCC 27294T assessed as rifampin MIC at 16 ug/ml after 7 days by microdilution checkerboard assay; assay type: functional; conditions: 168 h; in short: as §2

SMILES: CCSc1nnc(COc2ccccc2C2=NOC(c3ccc(Cl)cc3Cl)C2)n1NC(C)=O (stereo not drawn)
- MIC [1]: 2 µg/mL (≈ 3.95 µM)
- IC50 [2]: 9.7 µg/mL (≈ 19.2 µM)
- MIC [3]: 0.1 µg/mL
- MIC [4]: 12.5 µg/mL
- MIC [5]: 12.5 µg/mL
- MIC [6]: 12.5 µg/mL
- MIC [7]: 12.5 µg/mL
- MIC [8]: 6.25 µg/mL
- MIC [9]: 1.56 µg/mL
- MIC [10]: 0.39 µg/mL
- MIC [11]: 2 µg/mL
- MIC [12]: 1 µg/mL
- MIC [13]: 1 µg/mL
- MIC [14]: 1 µg/mL
- MIC [15]: 1 µg/mL
- MIC [16]: 1 µg/mL
- MIC [17]: 0.0312 µg/mL
- MIC [18]: 1 µg/mL
- MIC [19]: 1 µg/mL
- MIC [20]: 1 µg/mL
- MIC [21]: 1 µg/mL
- MIC [22]: 1 µg/mL
- MIC [23]: 8 µg/mL (≈ 15.8 µM)
- MIC [24]: 0.00156 µg/mL
- MIC [25]: 0.025 µg/mL
- MIC [26]: 0.1 µg/mL
- MIC [27]: 0.1 µg/mL
- MIC [28]: 0.1 µg/mL
- MIC [29]: 0.1 µg/mL
- MIC [30]: 0.25 µg/mL
- MIC [31]: 0.0312 µg/mL
- MIC [32]: 1 µg/mL
- MIC [33]: 0.5 µg/mL
- MIC [34]: 0.5 µg/mL
- MIC [35]: 0.25 µg/mL
- MIC [36]: 0.125 µg/mL
- MIC [37]: 0.0312 µg/mL
- MIC [38]: 0.0156 µg/mL
